Laboratory results taken from publication PMC3114175 (Bioorganic & medicinal chemistry, 2011).

Key:
TLR7 = biological target: T1, TLR7 (Homo sapiens, UniProt Q9NYK1); assay: TLR7 antagonism reporter gene assay; type: cell-based
T1 sequence (Q9NYK1 27-1049): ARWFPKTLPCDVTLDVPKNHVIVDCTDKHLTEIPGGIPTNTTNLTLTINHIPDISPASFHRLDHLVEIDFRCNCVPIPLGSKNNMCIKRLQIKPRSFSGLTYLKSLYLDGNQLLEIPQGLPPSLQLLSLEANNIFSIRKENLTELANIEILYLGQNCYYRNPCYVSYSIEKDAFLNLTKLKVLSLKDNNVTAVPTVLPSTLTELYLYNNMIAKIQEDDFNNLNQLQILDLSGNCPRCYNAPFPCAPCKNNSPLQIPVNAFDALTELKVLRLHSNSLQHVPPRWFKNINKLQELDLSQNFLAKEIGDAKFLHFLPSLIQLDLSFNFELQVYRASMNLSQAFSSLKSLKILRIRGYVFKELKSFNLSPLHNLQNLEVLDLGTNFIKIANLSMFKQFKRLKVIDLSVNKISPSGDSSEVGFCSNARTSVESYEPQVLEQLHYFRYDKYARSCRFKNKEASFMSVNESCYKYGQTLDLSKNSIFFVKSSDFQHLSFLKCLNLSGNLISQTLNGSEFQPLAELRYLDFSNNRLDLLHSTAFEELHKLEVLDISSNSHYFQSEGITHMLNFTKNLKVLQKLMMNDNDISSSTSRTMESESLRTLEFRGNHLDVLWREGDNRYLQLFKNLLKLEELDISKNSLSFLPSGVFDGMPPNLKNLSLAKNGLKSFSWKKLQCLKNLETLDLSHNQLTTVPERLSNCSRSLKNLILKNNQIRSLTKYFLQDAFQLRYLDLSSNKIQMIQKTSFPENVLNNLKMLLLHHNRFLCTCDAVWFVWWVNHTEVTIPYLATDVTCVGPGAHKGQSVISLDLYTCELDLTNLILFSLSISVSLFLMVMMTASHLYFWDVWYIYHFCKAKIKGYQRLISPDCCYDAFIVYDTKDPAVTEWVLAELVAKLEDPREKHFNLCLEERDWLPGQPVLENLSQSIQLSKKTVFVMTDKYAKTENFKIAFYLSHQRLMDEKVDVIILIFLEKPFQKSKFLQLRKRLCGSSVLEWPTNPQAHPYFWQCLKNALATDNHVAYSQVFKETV
How it was run: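 HEK-Blue-7 cells (HEK293 stably expressing TLR7 plus NF-κB/AP-1-driven secreted alkaline phosphatase reporter) were kept in selection medium with zeocin and normocin and grown to confluency. They were stimulated with gardiquimod at 1 μg/mL, or 250 ng/mL for Schild analysis, with serially diluted test compound (top 250 μM) added concurrently. After overnight incubation, supernatant sAP was read with chromogen at 620 nm. Replicates were duplicate or quadruplicate.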

TLR8 = biological target: T2, TLR8 (Homo sapiens, UniProt Q9NR97); assay: TLR8 antagonism reporter gene assay; type: cell-based
T2 sequence (Q9NR97 27-1041): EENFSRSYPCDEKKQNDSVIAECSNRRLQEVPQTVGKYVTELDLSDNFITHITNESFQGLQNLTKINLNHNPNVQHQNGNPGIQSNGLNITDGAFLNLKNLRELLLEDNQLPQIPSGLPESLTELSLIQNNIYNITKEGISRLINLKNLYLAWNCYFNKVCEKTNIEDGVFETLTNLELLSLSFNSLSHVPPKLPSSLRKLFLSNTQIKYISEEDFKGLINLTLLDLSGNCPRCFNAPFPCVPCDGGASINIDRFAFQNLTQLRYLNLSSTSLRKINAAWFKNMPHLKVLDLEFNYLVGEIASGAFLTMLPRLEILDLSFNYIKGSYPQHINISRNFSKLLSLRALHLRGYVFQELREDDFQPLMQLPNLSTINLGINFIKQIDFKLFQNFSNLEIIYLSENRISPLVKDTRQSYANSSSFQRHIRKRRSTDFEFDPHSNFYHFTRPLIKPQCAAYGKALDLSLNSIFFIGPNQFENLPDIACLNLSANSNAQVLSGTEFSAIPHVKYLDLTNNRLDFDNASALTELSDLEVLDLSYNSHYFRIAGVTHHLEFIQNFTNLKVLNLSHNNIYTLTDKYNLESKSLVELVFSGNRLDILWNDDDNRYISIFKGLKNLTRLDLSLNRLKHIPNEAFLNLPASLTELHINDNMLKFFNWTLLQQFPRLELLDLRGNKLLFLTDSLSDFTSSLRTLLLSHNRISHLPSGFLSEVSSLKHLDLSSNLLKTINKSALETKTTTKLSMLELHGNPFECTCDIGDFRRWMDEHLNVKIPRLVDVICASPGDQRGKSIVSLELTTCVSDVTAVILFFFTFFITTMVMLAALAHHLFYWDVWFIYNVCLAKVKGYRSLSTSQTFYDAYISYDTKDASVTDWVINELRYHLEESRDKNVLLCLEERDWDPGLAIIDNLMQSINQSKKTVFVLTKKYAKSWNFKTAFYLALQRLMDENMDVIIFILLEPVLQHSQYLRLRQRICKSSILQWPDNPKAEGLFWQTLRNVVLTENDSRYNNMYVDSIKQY

SMILES | IC50 (TLR7) | other results
CC(C)(O)Cn1c(-c2ccccc2)nc2c3ccccc3ncc21 [Compound 4b, 2-methyl-1-(2-phenyl-3H-imidazo[4,5-c]quinolin-3-yl)propan-2-ol] | > 250 µM | –
CC(C)(O)Cn1c(C2CCCCC2)nc2c3ccccc3ncc21 [Compound 4c] | > 250 µM | –
COc1ccc(Cn2c(-c3ccccc3)nc3c4ccccc4ncc32)cc1 [Compound 5b, 3-(4-methoxybenzyl)-2-phenyl-3H-imidazo[4,5-c]quinoline] | > 250 µM | IC50 (TLR8): > 250 µM
CCNCc1nc2c3ccccc3ncc2n1CCCO [Compound 6a, 3-(2-((ethylamino)methyl)-3H-imidazo[4,5-c]quinolin-3-yl)propan-1-ol] | > 250 µM | IC50 (TLR8): > 250 µM
C#CCn1c(CCCCCCCCC)nc2c3ccccc3ncc21 [Compound 7d] | – | TLR7-inhibitory activity (TLR7): low micromolar TLR7-inhibitory activity
CCCCCCCCCc1nc2c3ccccc3ncc2n1C [Compound 8d] | – | TLR7-inhibitory activity (TLR7): low micromolar TLR7-inhibitory activity
CCNCc1nc2c3ccccc3[n+]([O-])cc2n1CC(C)(C)O [Compound 10, 2-((ethylamino)methyl)-3-(2-hydroxy-2-methylpropyl)-3H-imidazo[4,5-c]quinoline 5-oxide] | > 250 µM | –
CCNCc1nc2c3ccccc3nc(NC(=O)c3ccccc3)c2n1CC(C)(C)O [Compound 11, N-(2-((ethylamino)methyl)-3-(2-hydroxy-2-methylpropyl)-3H-imidazo[4,5-c]quinolin-4-yl)benzamide] | > 250 µM | –
COc1ccc(Cn2c(-c3ccccc3)nc3c4ccccc4[n+](Cc4ccc(OC)cc4)cc32)cc1 [Compound 12, 3,5-bis(4-methoxybenzyl)-2-phenyl-3H-imidazo[4,5-c]quinolin-5-ium] | – | Mode of inhibition by Schild analyses (TLR7; agonist gardiquimod 1 μg/mL and 250 ng/mL): competitive
